Measurements from ChEMBL document CHEMBL4043093, “2-Oxo-3, 4-dihydropyrimido[4, 5-d]pyrimidinyl derivatives as new irreversible pan fibroblast growth factor receptor (FGFR) inhibitors” (Eur J Med Chem, 2017).

What was measured:
[1] = test system: NCI-H520; test: Antiproliferative activity against human FGFR1-amplified NCI-H520 cells after 7 days by SRB assay; details: NCI-H520, 168 h
[2] = molecular target: Activin receptor type-1 (Homo sapiens) (UniProt Q04771); test: Inhibition of wild-type human ACVR1 (C188 to C509 residues) expressed in Escherichia coli BL21 assessed as residual activity at 1000 nM after 30 mins by Kinomescan method relative to control
Outline: (§1)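 Single-point screen at a fixed 1 µM, run within a 456-kinase DiscoveRx KINOMEscan panel. Each kinase's read-out is Percent Control, i.e. signal relative to a control without compound. Hits were scored by a Percent Control < 35 cut-off, and an S(35) selectivity score was calculated across the non-mutant kinases.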

[3] = molecular target: Activin receptor type-2A (Homo sapiens) (UniProt P27037); test: Inhibition of wild-type human ACVR2A (V171 to T499 residues) expressed in Escherichia coli BL21 assessed as residual activity at 1000 nM after 30 mins by Kinomescan method relative to control; outline: as §1
[4] = molecular target: 5'-AMP-activated protein kinase catalytic subunit alpha-1 (Homo sapiens) (UniProt Q13131); test: Inhibition of wild-type human partial length AMPK alpha1 (M1 to E306 residues) expressed in Escherichia coli BL21 assessed as residual activity at 1000 nM after 30 mins by Kinomescan method relative to control
[5] = molecular target: Aurora kinase A (Homo sapiens) (UniProt O14965); test: Inhibition of wild-type human partial length AURKA (E122 to K401 residues) expressed in HEK293 cells assessed as residual activity at 1000 nM after 30 mins by Kinomescan method relative to control; assay type: cell-based
[6] = molecular target: Cyclin-dependent kinase 13 (Homo sapiens) (UniProt Q14004); test: Inhibition of wild-type human partial length CDC2L5 (H675 to S1054 residues) expressed in HEK293 cells assessed as residual activity at 1000 nM after 30 mins by Kinomescan method relative to control; assay type: cell-based
[7] = molecular target: Citron Rho-interacting kinase (Homo sapiens) (UniProt O14578); test: Inhibition of wild-type human partial length CIT (M68 to E432 residues) expressed in Escherichia coli BL21 assessed as residual activity at 1000 nM after 30 mins by Kinomescan method relative to control
[8] = molecular target: Dual specificity tyrosine-phosphorylation-regulated kinase 1B (Homo sapiens) (UniProt Q9Y463); test: Inhibition of wild-type human full length DYRK1B (M1 to S629 residues) expressed in Escherichia coli BL21 assessed as residual activity at 1000 nM after 30 mins by Kinomescan method relative to control
Outline: (§2)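 Single-concentration screen at 1 µM across a 456-kinase KINOMEscan panel. The read-out is Percent Control for each kinase.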

[9] = molecular target: Ephrin type-A receptor 1 (Homo sapiens) (UniProt P21709); test: Inhibition of wild-type human partial length EPHA1 (V588 to I913 residues) expressed in Escherichia coli BL21 assessed as residual activity at 1000 nM after 30 mins by Kinomescan method relative to control
[10] = molecular target: Ephrin type-A receptor 7 (Homo sapiens) (UniProt Q15375); test: Inhibition of wild-type human partial length EPHA7 (Y608 to S912 residues) expressed in Escherichia coli BL21 assessed as residual activity at 1000 nM after 30 mins by Kinomescan method relative to control
[11] = test system: Receptor-type tyrosine-protein kinase FLT3 (Homo sapiens), P36888 [K663Q]; test: Inhibition of human partial length FLT3 K663Q mutant (V592 to Y969 residues) expressed in Escherichia coli BL21 assessed as residual activity at 1000 nM after 30 mins by Kinomescan method relative to control
Outline: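 KINOMEscan binding panel of 456 kinases, with the test compound at a single concentration of 1 µM. Read-out is Percent Control.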

[12] = molecular target: Vascular endothelial growth factor receptor 3 (Homo sapiens) (UniProt P35916); test: Inhibition of wild-type human partial length FLT4 (E821 to E1196 residues) expressed in Escherichia coli BL21 assessed as residual activity at 1000 nM after 30 mins by Kinomescan method relative to control
[13] = molecular target: Inhibitor of nuclear factor kappa-B kinase subunit beta (Homo sapiens) (UniProt O14920); test: Inhibition of wild-type human full length IKK-beta (M1 to S756 residues) expressed in HEK293 cells assessed as residual activity at 1000 nM after 30 mins by Kinomescan method relative to control; assay type: cell-based; outline: as §2
[14] = molecular target: Serine/threonine-protein kinase Nek10 (Homo sapiens) (UniProt Q6ZWH5); test: Inhibition of wild-type human partial length NEK10 (L488 to R809 residues) expressed in HEK293 cells assessed as residual activity at 1000 nM after 30 mins by Kinomescan method relative to control; assay type: cell-based
[15] = molecular target: Cyclin-dependent kinase 16 (Homo sapiens) (UniProt Q00536); test: Inhibition of wild-type human partial length PCTK1 (G160 to A474 residues) expressed in HEK293 cells assessed as residual activity at 1000 nM after 30 mins by Kinomescan method relative to control; assay type: cell-based
[16] = molecular target: Phosphatidylinositol 4-phosphate 5-kinase type-1 alpha (Homo sapiens) (UniProt Q99755); test: Inhibition of wild-type human full length PIP5K1A (M1 to H562 residues) expressed in Escherichia coli BL21 assessed as residual activity at 1000 nM after 30 mins by Kinomescan method relative to control
Outline: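 Single-concentration screen at 1 µM against a 456-kinase panel (KINOMEscan). Read-out is Percent Control for each kinase. Across the 403 non-mutant kinases, an S(35) selectivity score was derived as the fraction of kinases with Percent Control < 35.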

[17] = molecular target: Ribosomal protein S6 kinase alpha-5 (Homo sapiens) (UniProt O75582); test: Inhibition of wild-type human partial length C-terminal RPS6KA5 kinase domain 2 (V390 to T718 residues) expressed in Escherichia coli BL21 assessed as residual activity at 1000 nM after 30 mins by Kinomescan method relative to control
[18] = molecular target: Ribosomal protein S6 kinase alpha-1 (Homo sapiens) (UniProt Q15418); test: Inhibition of wild-type human partial length C-terminal RSK1 kinase domain 2 (P360 to L681 residues) expressed in Escherichia coli BL21 assessed as residual activity at 1000 nM after 30 mins by Kinomescan method relative to control
[19] = molecular target: Ribosomal protein S6 kinase alpha-3 (Homo sapiens) (UniProt P51812); test: Inhibition of wild-type human partial length C-terminal RSK3 kinase domain 2 (V403 to K700 residues) expressed in Escherichia coli BL21 assessed as residual activity at 1000 nM after 30 mins by Kinomescan method relative to control
[20] = molecular target: Serine/threonine-protein kinase 32C (Homo sapiens) (UniProt Q86UX6); test: Inhibition of wild-type human partial length YANK3 (M68 to G486 residues) expressed in Escherichia coli BL21 assessed as residual activity at 1000 nM after 30 mins by Kinomescan method relative to control
[21] = molecular target: Serine/threonine-protein kinase 25 (Homo sapiens) (UniProt O00506); test: Inhibition of wild-type human partial length YSK1 (V14 to H295 residues) expressed in Escherichia coli BL21 assessed as residual activity at 1000 nM after 30 mins by Kinomescan method relative to control

Serine/threonine-protein kinase 32C (Homo sapiens), sequence (Q86UX6 whole entry, the tested form may be a part): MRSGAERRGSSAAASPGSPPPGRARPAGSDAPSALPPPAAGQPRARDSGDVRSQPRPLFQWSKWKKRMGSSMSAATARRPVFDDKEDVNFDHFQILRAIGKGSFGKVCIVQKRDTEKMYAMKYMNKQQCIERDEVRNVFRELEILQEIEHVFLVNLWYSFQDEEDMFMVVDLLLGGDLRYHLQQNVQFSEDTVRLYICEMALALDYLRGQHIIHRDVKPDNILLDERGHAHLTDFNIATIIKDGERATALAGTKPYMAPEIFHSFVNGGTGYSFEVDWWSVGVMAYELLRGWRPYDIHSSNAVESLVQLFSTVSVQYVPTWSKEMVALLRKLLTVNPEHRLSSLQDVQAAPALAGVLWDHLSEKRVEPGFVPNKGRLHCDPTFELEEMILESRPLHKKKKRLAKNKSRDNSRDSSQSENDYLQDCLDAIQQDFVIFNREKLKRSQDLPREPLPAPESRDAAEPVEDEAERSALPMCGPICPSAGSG
Citron Rho-interacting kinase (Homo sapiens), sequence (O14578 whole entry, the tested form may be a part): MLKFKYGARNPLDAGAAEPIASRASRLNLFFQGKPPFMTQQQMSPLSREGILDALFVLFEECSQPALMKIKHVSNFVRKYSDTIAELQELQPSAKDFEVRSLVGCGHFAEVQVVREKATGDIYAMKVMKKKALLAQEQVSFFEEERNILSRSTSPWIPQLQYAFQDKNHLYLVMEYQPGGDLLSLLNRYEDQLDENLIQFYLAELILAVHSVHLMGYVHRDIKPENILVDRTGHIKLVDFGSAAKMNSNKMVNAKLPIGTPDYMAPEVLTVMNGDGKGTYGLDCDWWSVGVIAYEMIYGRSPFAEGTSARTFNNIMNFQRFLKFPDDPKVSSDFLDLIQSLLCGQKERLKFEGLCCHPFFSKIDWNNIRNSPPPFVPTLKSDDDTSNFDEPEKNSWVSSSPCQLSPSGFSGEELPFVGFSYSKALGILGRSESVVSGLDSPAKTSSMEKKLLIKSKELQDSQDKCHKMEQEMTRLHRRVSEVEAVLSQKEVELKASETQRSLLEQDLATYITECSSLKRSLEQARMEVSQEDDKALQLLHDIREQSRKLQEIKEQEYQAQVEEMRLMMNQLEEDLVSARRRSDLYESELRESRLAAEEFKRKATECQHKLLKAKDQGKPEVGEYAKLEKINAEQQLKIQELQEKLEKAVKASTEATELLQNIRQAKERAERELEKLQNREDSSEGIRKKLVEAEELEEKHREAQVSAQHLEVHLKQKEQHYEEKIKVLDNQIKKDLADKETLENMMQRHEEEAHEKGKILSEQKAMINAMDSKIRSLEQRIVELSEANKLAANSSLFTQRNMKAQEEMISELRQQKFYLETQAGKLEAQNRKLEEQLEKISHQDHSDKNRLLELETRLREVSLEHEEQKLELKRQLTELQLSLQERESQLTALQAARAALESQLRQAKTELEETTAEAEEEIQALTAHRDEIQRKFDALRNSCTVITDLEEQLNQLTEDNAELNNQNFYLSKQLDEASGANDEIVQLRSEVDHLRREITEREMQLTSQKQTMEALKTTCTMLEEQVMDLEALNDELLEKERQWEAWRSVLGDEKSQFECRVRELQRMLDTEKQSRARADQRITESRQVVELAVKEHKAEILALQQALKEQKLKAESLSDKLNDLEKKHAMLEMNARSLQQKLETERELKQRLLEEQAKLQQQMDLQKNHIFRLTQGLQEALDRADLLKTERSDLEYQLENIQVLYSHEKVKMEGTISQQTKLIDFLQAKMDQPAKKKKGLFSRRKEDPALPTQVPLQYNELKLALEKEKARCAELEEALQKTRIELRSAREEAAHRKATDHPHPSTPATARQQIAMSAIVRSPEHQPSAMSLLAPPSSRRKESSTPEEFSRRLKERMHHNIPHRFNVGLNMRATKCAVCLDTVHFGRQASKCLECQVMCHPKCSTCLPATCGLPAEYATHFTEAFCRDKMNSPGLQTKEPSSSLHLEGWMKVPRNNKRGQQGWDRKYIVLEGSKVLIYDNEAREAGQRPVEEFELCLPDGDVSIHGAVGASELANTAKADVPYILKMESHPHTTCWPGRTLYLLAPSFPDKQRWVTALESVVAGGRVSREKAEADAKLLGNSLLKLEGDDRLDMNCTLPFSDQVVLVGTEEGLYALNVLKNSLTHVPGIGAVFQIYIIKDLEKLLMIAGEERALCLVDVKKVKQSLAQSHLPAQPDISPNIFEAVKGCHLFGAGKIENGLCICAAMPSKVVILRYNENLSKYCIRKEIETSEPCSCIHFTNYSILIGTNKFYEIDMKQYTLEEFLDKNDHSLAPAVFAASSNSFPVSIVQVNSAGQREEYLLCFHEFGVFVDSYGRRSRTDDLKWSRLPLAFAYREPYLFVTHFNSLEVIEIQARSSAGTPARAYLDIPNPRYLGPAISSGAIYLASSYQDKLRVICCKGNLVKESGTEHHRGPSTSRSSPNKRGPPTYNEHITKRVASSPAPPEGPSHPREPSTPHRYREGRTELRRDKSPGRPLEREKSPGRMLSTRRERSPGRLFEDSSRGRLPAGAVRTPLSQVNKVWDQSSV
Phosphatidylinositol 4-phosphate 5-kinase type-1 alpha (Homo sapiens), sequence (Q99755 whole entry, the tested form may be a part): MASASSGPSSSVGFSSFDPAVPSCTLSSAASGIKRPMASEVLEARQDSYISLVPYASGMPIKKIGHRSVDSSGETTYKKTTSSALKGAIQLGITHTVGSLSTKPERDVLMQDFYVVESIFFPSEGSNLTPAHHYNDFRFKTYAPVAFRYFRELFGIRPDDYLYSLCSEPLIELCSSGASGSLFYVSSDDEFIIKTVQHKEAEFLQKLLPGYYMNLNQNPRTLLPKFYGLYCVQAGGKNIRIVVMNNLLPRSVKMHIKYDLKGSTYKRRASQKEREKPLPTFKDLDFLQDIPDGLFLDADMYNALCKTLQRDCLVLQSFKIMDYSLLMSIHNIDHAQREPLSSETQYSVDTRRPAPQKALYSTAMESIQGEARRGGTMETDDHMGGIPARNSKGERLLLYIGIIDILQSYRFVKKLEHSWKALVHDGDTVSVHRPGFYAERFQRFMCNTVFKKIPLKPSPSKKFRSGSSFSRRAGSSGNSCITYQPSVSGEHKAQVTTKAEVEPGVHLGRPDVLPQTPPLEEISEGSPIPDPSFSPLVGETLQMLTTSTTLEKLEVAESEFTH
Serine/threonine-protein kinase Nek10 (Homo sapiens), sequence (Q6ZWH5 whole entry, the tested form may be a part): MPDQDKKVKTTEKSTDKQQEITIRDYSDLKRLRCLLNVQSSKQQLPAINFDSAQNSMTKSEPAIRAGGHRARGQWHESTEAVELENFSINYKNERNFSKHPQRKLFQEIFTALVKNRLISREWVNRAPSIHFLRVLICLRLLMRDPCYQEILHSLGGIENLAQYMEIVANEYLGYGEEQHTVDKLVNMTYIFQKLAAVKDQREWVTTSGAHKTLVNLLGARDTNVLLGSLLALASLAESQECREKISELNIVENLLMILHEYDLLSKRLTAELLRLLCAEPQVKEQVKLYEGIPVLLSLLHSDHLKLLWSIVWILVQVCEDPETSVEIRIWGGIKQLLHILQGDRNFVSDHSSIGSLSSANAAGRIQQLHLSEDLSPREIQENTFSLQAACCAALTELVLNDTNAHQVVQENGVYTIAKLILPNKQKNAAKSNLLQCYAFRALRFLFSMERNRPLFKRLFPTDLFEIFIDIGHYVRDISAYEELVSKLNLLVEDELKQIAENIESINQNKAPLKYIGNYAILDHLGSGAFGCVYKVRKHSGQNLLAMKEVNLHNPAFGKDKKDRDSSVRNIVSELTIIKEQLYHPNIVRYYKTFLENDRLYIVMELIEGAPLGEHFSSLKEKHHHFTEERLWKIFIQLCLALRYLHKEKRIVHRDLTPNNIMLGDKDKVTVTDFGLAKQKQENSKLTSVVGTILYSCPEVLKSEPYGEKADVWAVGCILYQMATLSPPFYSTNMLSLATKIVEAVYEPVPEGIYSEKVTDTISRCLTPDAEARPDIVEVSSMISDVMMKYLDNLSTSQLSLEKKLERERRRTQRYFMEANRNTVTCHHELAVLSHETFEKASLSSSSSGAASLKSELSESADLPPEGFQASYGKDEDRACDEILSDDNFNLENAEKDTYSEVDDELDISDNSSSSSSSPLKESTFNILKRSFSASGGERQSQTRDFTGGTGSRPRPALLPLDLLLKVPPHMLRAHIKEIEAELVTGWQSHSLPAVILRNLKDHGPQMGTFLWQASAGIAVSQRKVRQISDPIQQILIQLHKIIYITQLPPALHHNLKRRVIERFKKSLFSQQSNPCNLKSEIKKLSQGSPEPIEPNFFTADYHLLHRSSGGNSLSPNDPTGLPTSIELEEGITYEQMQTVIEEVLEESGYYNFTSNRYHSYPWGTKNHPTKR
Ribosomal protein S6 kinase alpha-1 (Homo sapiens), sequence (Q15418 whole entry, the tested form may be a part): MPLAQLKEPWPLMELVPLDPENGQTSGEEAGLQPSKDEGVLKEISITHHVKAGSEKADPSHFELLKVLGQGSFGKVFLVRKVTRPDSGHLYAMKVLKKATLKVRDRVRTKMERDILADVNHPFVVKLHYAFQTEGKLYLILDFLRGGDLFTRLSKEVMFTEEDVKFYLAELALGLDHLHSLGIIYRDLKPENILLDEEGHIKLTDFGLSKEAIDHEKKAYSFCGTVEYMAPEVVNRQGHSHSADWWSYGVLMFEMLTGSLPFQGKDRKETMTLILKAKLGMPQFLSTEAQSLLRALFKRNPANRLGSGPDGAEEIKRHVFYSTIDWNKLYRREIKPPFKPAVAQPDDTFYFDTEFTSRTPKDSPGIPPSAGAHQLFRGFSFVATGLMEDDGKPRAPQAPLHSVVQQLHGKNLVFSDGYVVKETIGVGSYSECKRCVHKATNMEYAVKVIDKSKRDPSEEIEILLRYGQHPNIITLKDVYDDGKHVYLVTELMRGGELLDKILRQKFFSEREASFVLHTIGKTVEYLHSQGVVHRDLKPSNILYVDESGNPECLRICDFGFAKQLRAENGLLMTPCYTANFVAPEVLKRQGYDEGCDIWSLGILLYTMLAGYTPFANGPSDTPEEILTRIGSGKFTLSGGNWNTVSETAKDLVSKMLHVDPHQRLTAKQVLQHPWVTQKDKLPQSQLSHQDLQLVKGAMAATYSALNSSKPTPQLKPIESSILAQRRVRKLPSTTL

COc1cc(OC)c(Cl)c(N2Cc3cnc(Nc4ccc(F)cc4)nc3N(C3CCN(C(=O)/C=C/CN(C)C)CC3)C2=O)c1Cl
IC50 [1]: 8.69 nM | Activity [2]: 100% | Activity [3]: 99% | Activity [4]: 96% | Activity [5]: 100% | Activity [6]: 100% | Activity [7]: 99% | Activity [8]: 81% | Activity [9]: 82% | Activity [10]: 99% | Activity [11]: 100% | Activity [12]: 2.7% | Activity [13]: 100% | Activity [14]: 86% | Activity [15]: 100% | Activity [16]: 100% | Activity [17]: 100% | Activity [18]: 94% | Activity [19]: 88% | Activity [20]: 90% | Activity [21]: 97%
